According to ChEMBL document CHEMBL3045866, “A novel family of insect-selective peptide neurotoxins targeting insect large-conductance calcium-activated K+ channels isolated from the venom of the theraphosid spider Eucratoscelus constrictus” (Mol Pharmacol, 2011):
Activity calls are given as the source filed them. The rule behind the calls is not given here.

Tests used:
[1] = test system: Gryllus bimaculatus; experiment: Neurotoxicity against third-instar nymph stage of Gryllus bimaculatus (cricket) assessed as mortality at 1.1 nmol/g measured at 15 min; format: functional, organism-based
[2] = test system: Gryllus bimaculatus; experiment: Neurotoxicity against third-instar nymph stage of Gryllus bimaculatus (cricket) assessed as paralysis at 1.1 nmol/g measured within 5 min; format: functional, organism-based
[3] = biological target: Voltage-dependent calcium channel alpha-1 subunit (Blattella germanica) (UniProt O18323); experiment: Inhibition of voltage-gated calcium channel Cav-mediated late-sustained current in Periplaneta americana (American cockroach) DUM neurons assessed as measured at holding potential -80 mV depolarized to +40 mV after 10 min by whole cell patch clamp assay in presence of CdCl2
Chain of Voltage-dependent calcium channel alpha-1 subunit (Blattella germanica) (O18323 as listed by the source): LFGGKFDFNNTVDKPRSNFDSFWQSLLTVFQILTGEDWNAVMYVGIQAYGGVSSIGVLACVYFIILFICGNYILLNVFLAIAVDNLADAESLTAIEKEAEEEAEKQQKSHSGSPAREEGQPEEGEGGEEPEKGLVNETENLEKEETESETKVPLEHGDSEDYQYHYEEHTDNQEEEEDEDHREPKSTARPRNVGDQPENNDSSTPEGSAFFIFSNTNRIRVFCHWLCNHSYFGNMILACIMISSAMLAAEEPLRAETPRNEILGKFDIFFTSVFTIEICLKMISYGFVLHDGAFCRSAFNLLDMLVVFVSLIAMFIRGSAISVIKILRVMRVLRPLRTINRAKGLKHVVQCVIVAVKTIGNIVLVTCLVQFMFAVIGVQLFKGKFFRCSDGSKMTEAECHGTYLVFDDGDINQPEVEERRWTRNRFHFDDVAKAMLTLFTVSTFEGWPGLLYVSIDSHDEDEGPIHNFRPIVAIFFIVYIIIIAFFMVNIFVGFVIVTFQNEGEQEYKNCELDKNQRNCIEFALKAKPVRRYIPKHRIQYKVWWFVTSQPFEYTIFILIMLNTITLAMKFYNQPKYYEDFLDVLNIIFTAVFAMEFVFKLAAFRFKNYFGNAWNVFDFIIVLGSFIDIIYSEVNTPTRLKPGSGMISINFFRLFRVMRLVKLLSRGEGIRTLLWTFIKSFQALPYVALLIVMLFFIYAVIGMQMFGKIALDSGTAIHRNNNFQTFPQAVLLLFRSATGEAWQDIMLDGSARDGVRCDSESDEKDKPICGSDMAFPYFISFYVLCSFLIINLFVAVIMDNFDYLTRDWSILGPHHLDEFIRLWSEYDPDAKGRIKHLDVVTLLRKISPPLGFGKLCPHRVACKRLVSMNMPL
In short: (§1)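 BK(Ca) current in DUM neurons with 5 mM 4-AP in the bath. Toxin perfused for 10 min or to equilibrium; then 1 mM CdCl2 plus 30 nM ChTx added, and the residual current subtracted. 100-ms steps from Vh -80 mV to +30 mV, or to +40 mV in 10-mV increments for I–V. Peak (fast-transient) and 100-ms (late) amplitudes measured. IC50 from logistic fit; n = 3–6.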

[4] = test system: Mus musculus; experiment: Neurotoxicity against Mus musculus C57BL/6 (mouse) assessed as extension of leg at 500 pmol, icv; format: toxicity, organism-based; conditions: in vivo, icv_or_intrathecal
In short: (§2)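 Female C57BL/6 mice (~20 g) lightly anesthetized with diethylether. 5 µl of sample in BSA solution injected into the left cerebral ventricle. Posture, behavior and neurotoxic signs observed; n = 2.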

[5] = Inhibition of transient A type potassium channel IK(A) in Periplaneta americana (American cockroach) DUM neurons assessed as effect on voltage-dependent activation at 330 nM measured at holding potential -90 mV depolarized to +40 mV with 100 ms increments after 10 min by whole cell patch clamp …
[6] = test system: Mus musculus; experiment: Neurotoxicity against Mus musculus C57BL/6 (mouse) assessed as convulsion at 500 pmol, icv; format: toxicity, organism-based; conditions: in vivo, icv_or_intrathecal; in short: as §2
[7] = test system: Mus musculus; experiment: Neurotoxicity against Mus musculus C57BL/6 (mouse) assessed as extension of toes at 500 pmol, icv; format: toxicity, organism-based; conditions: in vivo, icv_or_intrathecal; in short: as §2
[8] = biological target: Voltage-gated sodium channel Nav1 alpha subunit (Periplaneta americana) (UniProt D0E0C1); experiment: Inhibition of Nav channel in Periplaneta americana (American cockroach) DUM neurons assessed as effect on voltage-dependent activation at 330 nM measured at holding potential -90 mV depolarised to +70 mV with 10 mV increments for 10 min by whole cell patch clamp assay
Chain of Voltage-gated sodium channel Nav1 alpha subunit (Periplaneta americana) (D0E0C1 as listed by the source): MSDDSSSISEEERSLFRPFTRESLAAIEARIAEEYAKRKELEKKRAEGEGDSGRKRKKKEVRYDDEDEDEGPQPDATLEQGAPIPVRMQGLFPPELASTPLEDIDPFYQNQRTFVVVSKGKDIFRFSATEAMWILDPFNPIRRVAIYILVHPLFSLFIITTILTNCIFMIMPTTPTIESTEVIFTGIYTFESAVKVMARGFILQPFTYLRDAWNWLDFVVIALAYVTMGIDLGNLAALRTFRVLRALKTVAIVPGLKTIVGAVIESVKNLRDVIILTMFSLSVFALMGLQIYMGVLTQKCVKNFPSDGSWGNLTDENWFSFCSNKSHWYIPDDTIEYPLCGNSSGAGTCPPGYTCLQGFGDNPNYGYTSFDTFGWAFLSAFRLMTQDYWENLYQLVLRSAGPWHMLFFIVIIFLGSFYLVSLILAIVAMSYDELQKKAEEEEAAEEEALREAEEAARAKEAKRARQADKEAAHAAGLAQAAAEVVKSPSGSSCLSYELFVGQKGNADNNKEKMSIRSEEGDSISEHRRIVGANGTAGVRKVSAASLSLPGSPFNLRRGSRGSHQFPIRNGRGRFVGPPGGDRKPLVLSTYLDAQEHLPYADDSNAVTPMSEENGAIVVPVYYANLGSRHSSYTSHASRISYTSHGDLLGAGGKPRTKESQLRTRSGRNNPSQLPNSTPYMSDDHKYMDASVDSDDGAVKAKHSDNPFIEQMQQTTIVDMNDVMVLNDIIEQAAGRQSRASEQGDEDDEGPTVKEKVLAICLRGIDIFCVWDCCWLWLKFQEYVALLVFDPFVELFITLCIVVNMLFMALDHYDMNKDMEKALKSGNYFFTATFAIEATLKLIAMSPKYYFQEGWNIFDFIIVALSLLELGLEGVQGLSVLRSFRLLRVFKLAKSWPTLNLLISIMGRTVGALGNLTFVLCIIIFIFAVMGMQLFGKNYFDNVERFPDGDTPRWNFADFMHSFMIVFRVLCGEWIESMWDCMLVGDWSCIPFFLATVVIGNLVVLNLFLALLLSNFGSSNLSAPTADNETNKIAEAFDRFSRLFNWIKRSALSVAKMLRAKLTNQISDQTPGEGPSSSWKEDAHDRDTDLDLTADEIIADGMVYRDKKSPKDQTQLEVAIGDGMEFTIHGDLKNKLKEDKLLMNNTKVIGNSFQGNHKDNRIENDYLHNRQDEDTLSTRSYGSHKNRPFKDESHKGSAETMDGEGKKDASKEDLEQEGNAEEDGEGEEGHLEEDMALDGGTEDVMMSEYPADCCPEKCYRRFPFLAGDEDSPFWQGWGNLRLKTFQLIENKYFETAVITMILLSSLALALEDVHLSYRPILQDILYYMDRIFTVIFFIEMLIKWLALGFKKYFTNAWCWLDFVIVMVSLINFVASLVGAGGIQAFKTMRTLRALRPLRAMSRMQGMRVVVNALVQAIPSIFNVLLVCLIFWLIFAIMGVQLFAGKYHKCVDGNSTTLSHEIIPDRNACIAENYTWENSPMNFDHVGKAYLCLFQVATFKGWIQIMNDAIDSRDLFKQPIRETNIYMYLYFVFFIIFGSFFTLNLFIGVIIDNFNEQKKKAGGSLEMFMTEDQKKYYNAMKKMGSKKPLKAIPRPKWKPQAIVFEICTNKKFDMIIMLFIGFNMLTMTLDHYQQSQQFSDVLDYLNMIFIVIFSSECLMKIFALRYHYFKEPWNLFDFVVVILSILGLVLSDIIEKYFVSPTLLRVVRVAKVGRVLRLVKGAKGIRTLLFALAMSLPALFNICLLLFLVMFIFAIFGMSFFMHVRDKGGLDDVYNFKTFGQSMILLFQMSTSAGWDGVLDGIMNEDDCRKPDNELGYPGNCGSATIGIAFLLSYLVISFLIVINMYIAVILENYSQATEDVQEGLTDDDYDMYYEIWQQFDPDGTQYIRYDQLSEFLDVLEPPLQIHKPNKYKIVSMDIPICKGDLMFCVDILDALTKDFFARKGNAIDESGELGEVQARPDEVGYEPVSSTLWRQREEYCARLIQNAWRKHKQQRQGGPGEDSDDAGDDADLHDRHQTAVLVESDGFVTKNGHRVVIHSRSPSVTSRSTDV
In short: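 Whole-cell voltage clamp of TTX-sensitive Na+ current in DUM neurons isolated from adult cockroaches and kept no longer than 24 h at 30°C. Bath (mM): NaCl 80, CsCl 5, CaCl2 1.8, TEA-Cl 50, 4-AP 5, HEPES 10, NiCl2 0.1, CdCl2 1, pH 7.4. Vh -90 mV; test pulse to -10 mV, or steps to +70 mV in 10-mV increments at 0.1 Hz. P-P/4 leak subtraction; 20–23°C.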

[9] = test system: Mus musculus; experiment: Neurotoxicity against Mus musculus C57BL/6 (mouse) assessed as cyanosis at 500 pmol, icv; format: toxicity, organism-based; conditions: in vivo, icv_or_intrathecal; in short: as §2
[10] = Inhibition of delayed rectifier potassium channel IK(DR) in Periplaneta americana (American cockroach) DUM neurons assessed as effect on voltage-dependent activation at 330 nM measured at holding potential -90 mV depolarized to +40 mV with 100 ms increments after 10 min by whole cell voltage clamp …
[11] = biological target: Voltage-dependent calcium channel alpha-1 subunit (Blattella germanica) (UniProt O18323); experiment: Inhibition of high voltage activated Cav channel in Periplaneta americana (American cockroach) DUM neurons assessed as effect on voltage-dependent activation at 330 nM measured at holding potential -90 mV depolarized to +70 mV with 10 mV increments after 10 min by whole cell patch clamp assay
In short: (§3)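 Ba2+ currents through M-LVA and HVA Cav channels recorded by whole-cell clamp in cockroach DUM neurons at 20–23°C. Toxin applied for 10 min via a perfusion needle. Peak IBa measured relative to control. For activation, steps from Vh -90 mV to +70 mV in 10-mV increments at 0.1 Hz. P-P/4 leak subtraction; n = 3.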

[12] = Inhibition of transient A type potassium channel IK(A) in Periplaneta americana (American cockroach) DUM neurons at 330 nM measured at holding potential -90 mV depolarized to +30 mV after 10 min by whole cell patch clamp assay in presence of CdCl2 and ChTx
[13] = biological target: Voltage-dependent calcium channel alpha-1 subunit (Blattella germanica) (UniProt O18323); experiment: Inhibition of mid-low voltage activated Cav channel in Periplaneta americana (American cockroach) DUM neurons assessed as effect on voltage-dependent activation at 330 nM measured at holding potential -90 mV depolarized to +70 mV with 10 mV increments after 10 min by whole cell patch clamp assay; in short: as §3
[14] = test system: Mus musculus; experiment: Neurotoxicity against Mus musculus C57BL/6 (mouse) assessed as tonic paralysis at 500 pmol, icv measured after 4 hr; format: toxicity, organism-based; conditions: in vivo, icv_or_intrathecal
[15] = Reversible inhibition of Potassium channel Kv in Periplaneta americana (American cockroach) DUM neurons at 330 nM measured at holding potential -90 mV depolarized to +30 mV after 10 min by whole cell patch clamp assay relative to control
[16] = test system: Mus musculus; experiment: Neurotoxicity against Mus musculus C57BL/6 (mouse) assessed as cyanosis at 500 pmol, icv measured after 4 hr; format: toxicity, organism-based; conditions: in vivo, icv_or_intrathecal
[17] = biological target: Voltage-dependent calcium channel alpha-1 subunit (Blattella germanica) (UniProt O18323); experiment: (§4) Inhibition of voltage-gated calcium channel Cav-mediated fast-transient current in Periplaneta americana (American cockroach) DUM neurons assessed as effect on voltage-dependent activation at 25 nM measured at holding potential -80 mV in 10 mV increments depolarized to +40 mV after 10 min by whole cell patch clamp assay in presence of CdCl2; in short: as §1
[18] = test system: Mus musculus; experiment: Neurotoxicity against Mus musculus C57BL/6 (mouse) assessed as tonic paralysis at 500 pmol, icv; format: toxicity, organism-based; conditions: in vivo, icv_or_intrathecal; in short: as §2
[19] = test system: Mus musculus; experiment: Neurotoxicity against Mus musculus C57BL/6 (mouse) assessed as tail erection at 500 pmol, icv; format: toxicity, organism-based; conditions: in vivo, icv_or_intrathecal; in short: as §2
[20] = biological target: Voltage-dependent calcium channel alpha-1 subunit (Blattella germanica) (UniProt O18323); experiment: Inhibition of voltage-gated calcium channel Cav-mediated fast-transient current in Periplaneta americana (American cockroach) DUM neurons assessed as measured at holding potential -80 mV depolarized to +40 mV after 10 min by whole cell patch clamp assay in presence of CdCl2; in short: as §1
[21] = biological target: Voltage-dependent calcium channel alpha-1 subunit (Blattella germanica) (UniProt O18323); experiment: as §4, with “late-sustained” for “fast-transient”
[22] = test system: Mus musculus; experiment: Neurotoxicity against Mus musculus C57BL/6 (mouse) assessed as ataxia at 500 pmol, icv; format: toxicity, organism-based; conditions: in vivo, icv_or_intrathecal; in short: as §2
[23] = Inhibition of delayed rectifier potassium channel IK(DR) in Periplaneta americana (American cockroach) DUM neurons at 330 nM measured at holding potential -90 mV depolarized to +30 mV after 10 min by whole cell voltage clamp assay in presence of CdCl2 and ChTx relative to control
[24] = test system: Mus musculus; experiment: Neurotoxicity against Mus musculus C57BL/6 (mouse) assessed as respiratory paralysis at 500 pmol, icv; format: toxicity, organism-based; conditions: in vivo, icv_or_intrathecal; in short: as §2
[25] = biological target: Voltage-gated sodium channel Nav1 alpha subunit (Periplaneta americana) (UniProt D0E0C1); conditions: 300 nM

CSCC[C@@H]1NC(=O)[C@H](CCCCN)NC(=O)[C@H](Cc2ccccc2)NC(=O)[C@H](CCC(N)=O)NC(=O)[C@@H](NC(=O)[C@@H](N)Cc2ccc(O)cc2)CSSC[C@@H]2NC(=O)[C@@H]3CSSC[C@@H](C(=O)N[C@@H](CCCCN)C(=O)N[C@@H](CC(C)C)C(=O)N[C@@H](CC(N)=O)C(=O)N[C@@H](CC(C)C)C(=O)O)NC(=O)[C@H](Cc4c[nH]c5ccccc45)NC(=O)[C@H](CC(C)C)NC(=O)[C@H](CCCNC(=N)N)NC(=O)[C@H](CSSC[C@H](NC(=O)[C@H]([C@@H](C)O)NC(=O)[C@H](Cc4c[nH]c5ccccc45)NC1=O)C(=O)N[C@@H](CC(=O)O)C(=O)N[C@@H](CO)C(=O)N[C@@H](CCC(=O)O)C(=O)N[C@@H](CCCNC(=N)N)C(=O)N[C@@H](CCCCN)C(=O)N3)NC(=O)[C@H](C(C)C)NC(=O)[C@H](CCSC)NC(=O)[C@H](CC(=O)O)NC(=O)[C@H](CCC(=O)O)NC2=O
Activity [1]: Active | Activity [2]: Active | inhibition [3]: Dose-dependent effect | Activity [4]: Toxic | inhibition [5]: inactive | Activity [6]: Toxic | Activity [7]: Toxic | inhibition [8]: inactive | Activity [9]: Toxic | inhibition [10]: inactive | inhibition [11]: inactive | inhibition [12]: inactive | inhibition [13]: inactive | Activity [14]: Non-toxic | inhibition [15]: Active | Activity [16]: Non-toxic | inhibition [17]: inactive | Activity [18]: Toxic | Activity [19]: Toxic | inhibition [20]: Dose-dependent effect | inhibition [21]: inactive | Activity [22]: Toxic | inhibition [23]: inactive | Activity [24]: Toxic

NC1=N[C@H](O)[C@H]2[C@H]3O[C@]4(O)O[C@@H]([C@@H](O)[C@@]2(N1)[C@@H]4O)[C@]3(O)CO
inhibition [25]: Active
